Results from ChEMBL document CHEMBL1126866, “TSAO analogues. 3. Synthesis and anti-HIV-1 activity of 2',5'-bis-O-(tert-butyldimethylsilyl)-beta-D-ribofuranosyl 3'-spiro-5''-(4''-amino-1'',2''-oxathiole 2'',2''-dioxide) purine and purine-modified nucleosides” (J Med Chem, 1993).
pEC50: −log10 of the molar value.

How the values were obtained:
[1] = Effective concentration required to inhibit HIV-1 induced cytopathicity in MT-4 cells; type: functional, cell-based; details: Human immunodeficiency virus 1, MT4
Method in brief: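 MT-4 cells (5×10^5 cells/mL) were infected with HIV-1 at 100 CCID50 per mL of cell suspension and incubated with serial compound dilutions for 5 days. Viable cells were counted by trypan blue staining. EC50 = concentration reducing virus-induced loss of viable MT-4 cells by 50%.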

[2] = tested on: Human immunodeficiency virus 1; assay: Selectivity index expressed as the ratio of CC50/EC50 of MT-4 cell lines
MT4 = assay: Cytotoxic concentration required to inhibit the viability of MT-4 cells; type: functional; details: Homo sapiens
Method in brief: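 Mock-infected MT-4 cells (5×10^5 cells/mL) were cultured with serial dilutions of test compound for 5 days. Viable cells were counted by trypan blue staining. CC50 = concentration reducing the number of viable mock-infected MT-4 cells by 50%.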

[3] = tested on: Human immunodeficiency virus 2; assay: Effective concentration required to inhibit HIV-2 induced cytopathicity in MT-4 cells; type: functional, organism-based; details: Human immunodeficiency virus 2, MT4
CCRF-CEM = assay: Effective concentration required to inhibit HIV- induced giant cell formation in CEM cells; type: functional, cell-based; details: Homo sapiens
Method in brief: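 CEM cells (5×10^5 cells/mL) were infected with HIV-1 at 100 CCID50 per mL of cell suspension and mixed with compound dilutions. Syncytia were scored microscopically after 4 days. EC50 = concentration reducing syncytium number by 50%.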

Compound	pEC50 [1]	Selectivity index [2]	CC50 (MT4)	pEC50 [3]	pEC50 (CCRF-CEM)
CC(C)(C)[Si](C)(C)OC[C@H]1O[C@@H](n2cnc3c(O)ncnc32)[C@H](O[Si](C)(C)C(C)(C)C)[C@]12OS(=O)(=O)C=C2N	6.80	89	14 µM	< 5.15	
CC(C)(C)[Si](C)(C)OC[C@H]1O[C@@H](n2cnc3c(N)ncnc32)[C@H](O[Si](C)(C)C(C)(C)C)[C@]12OS(=O)(=O)C=C2N	6.56	47	13 µM	< 4.85	
Cn1cnc2c(ncn2[C@@H]2O[C@H](CO[Si](C)(C)C(C)(C)C)[C@@]3(OS(=O)(=O)C=C3N)[C@H]2O[Si](C)(C)C(C)(C)C)c1=O	6.29	>292	> 150 µM	< 3.82	7.00
COc1ccc(C(Nc2ncnc3c2ncn3[C@@H]2O[C@H](CO[Si](C)(C)C(C)(C)C)[C@]3(OS(=O)(=O)C=C3N)[C@H]2O[Si](C)(C)C(C)(C)C)(c2ccccc2)c2ccccc2)cc1	< 4.00	<1.9	191 µM	< 4.00	
CC(C)(C)[Si](C)(C)OC[C@H]1O[C@@H](n2cnc3c(N)ncnc32)[C@H](O[Si](C)(C)C(C)(C)C)[C@@]12OS(=O)(=O)C=C2N	< 5.57	<2.7	7.3 µM	< 5.57	
COc1ccc(C(Nc2ncnc3c2ncn3[C@@H]2O[C@H](CO[Si](C)(C)C(C)(C)C)[C@@]3(OS(=O)(=O)C=C3N)[C@H]2O[Si](C)(C)C(C)(C)C)(c2ccccc2)c2ccccc2)cc1	< 4.00	<1.9	192 µM	< 4.00	
CCn1cnc2ncn([C@@H]3O[C@H](CO[Si](C)(C)C(C)(C)C)[C@@]4(OS(=O)(=O)C=C4N)[C@H]3O[Si](C)(C)C(C)(C)C)c2c1=O	6.22	>248	> 150 µM	< 3.82	6.76
CC(C)(C)[Si](C)(C)OC[C@H]1O[C@@H](n2c(=O)[nH]c(=O)c3[nH]cnc32)[C@H](O[Si](C)(C)C(C)(C)C)[C@]12OS(=O)(=O)C=C2N	5.57	5.2	14 µM	< 5.15	5.64
CC(C)(C)[Si](C)(C)OC[C@H]1O[C@@H](n2cnc3[nH]c(=O)[nH]c(=O)c32)[C@H](O[Si](C)(C)C(C)(C)C)[C@]12OS(=O)(=O)C=C2N	6.45	36	13 µM	< 5.15	6.90
CC(C)(C)[Si](C)(C)OC[C@H]1O[C@@H](n2cnc3ncn([C@@H]4O[C@H](CO[Si](C)(C)C(C)(C)C)[C@@]5(OS(=O)(=O)C=C5N)[C@H]4O[Si](C)(C)C(C)(C)C)c3c2=O)[C@H](O[Si](C)(C)C(C)(C)C)[C@]12OS(=O)(=O)C=C2N	< 3.82	<1	> 150 µM	< 3.82	
CC(C)(C)[Si](C)(C)OC[C@H]1O[C@@H](n2cnc3ccccc32)[C@H](O[Si](C)(C)C(C)(C)C)[C@]12OS(=O)(=O)C=C2N	5.51	4.8	15 µM	< 5.15	
CC(C)(C)[Si](C)(C)OC[C@H]1O[C@@H](n2cnc3ncnc(O)c32)[C@H](O[Si](C)(C)C(C)(C)C)[C@]12OS(=O)(=O)C=C2N	6.76	86	15 µM	< 5.15	
Cn1cnc2ncn([C@@H]3O[C@H](CO[Si](C)(C)C(C)(C)C)[C@@]4(OS(=O)(=O)C=C4N)[C@H]3O[Si](C)(C)C(C)(C)C)c2c1=O	6.70	776	156 µM	< 4.00	7.17
CC(C)(C)[Si](C)(C)OC[C@H]1O[C@@H](n2cnc3cncnc32)[C@H](O[Si](C)(C)C(C)(C)C)[C@]12OS(=O)(=O)C=C2N	6.75	73	13 µM	< 5.15	7.13
CN(C)c1ncnc2c1ncn2[C@@H]1O[C@H](CO[Si](C)(C)C(C)(C)C)[C@@]2(OS(=O)(=O)C=C2N)[C@H]1O[Si](C)(C)C(C)(C)C	6.41	39	15 µM	< 4.52	6.19
CNc1ncnc2c1ncn2[C@@H]1O[C@H](CO[Si](C)(C)C(C)(C)C)[C@@]2(OS(=O)(=O)C=C2N)[C@H]1O[Si](C)(C)C(C)(C)C	6.84	96	14 µM	< 5.15	6.79
COc1ncnc2c1ncn2[C@@H]1O[C@H](CO[Si](C)(C)C(C)(C)C)[C@@]2(OS(=O)(=O)C=C2N)[C@H]1O[Si](C)(C)C(C)(C)C	6.85	149	21 µM	< 4.52	6.33
